A selection: hits, their analogues and other compounds. The true share with any hit is near 2.9%.
Arr AP2 block: inhibitors of beta-arrestin/AP2 binding, primary screen, biochemical, GPCR trafficking, flow cytometry; hit rate 0.31% among 340,000; FITC-arrestin peptide / GST-AP2 beads; AP2 beta2 appendage carries R879A mutation; inhibition, % at 10 µM; AID 504490, 2011; beta-arrestin 1 C-terminal peptide binding to AP2 beta2-adaptin appendage (human);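 active means inhibition above a set limit, near 3 SD of compounds lacking own fluorescence, cut at about 54% in these data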;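 further: plate controls were DMSO wells for no effect and 5 µM unlabelled arrestin peptide for full effect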
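Material – AP2 appendage R879A on GSH beads · Buffer or medium – PBS with 0.05% Tween 20 and 0.1% BSA · Probe or stimulus – fluorescein-tagged arrestin peptide at 50 nM final · Incubation – compound with beads 12 min RT, then probe 1 h RT · Detection – high-throughput flow cytometry of beads, ex 488, em 535 nm · Evaluation – percent response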
ADAM10 inh: human ADAM10 inhibitors, primary screen, biochemical, QFRET, HTS; Disintegrin and metalloproteinase domain-containing protein 10 (Homo sapiens), O14672; recombinant ADAM10, EDANS/DABCYL FRET peptide cleavage, 3 h; inhibition, % at 7 µM; hit rate 0.62% among 370,000;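 active means inhibition above a per-campaign cutoff equal to the mean of compounds falling between control-based bounds plus 3 SD, cut at about 20% in these data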;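 further: 0% = DMSO wells while the 100% control is not disclosed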
NRP1-CendR mod: modulators of CendR peptide binding to NRP-1, primary screen, biochemical, fluorescence polarization, uHTS | AID 602438, 2012 | FAM-RPARPAR peptide binding to NRP-1 | inhibition, % at 25 µM | hit rate 0.85% among 360,000 | Neuropilin-1 (Homo sapiens), O14786;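 active means inhibition or corrected inhibition above about 18%, plus a signal ratio from 0.5 to 1.5, limit read from the data, passing the limit was not always enough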
FAS-TE inh: FAS thioesterase domain inhibitors, primary screen, biochemical, fluorescence intensity, uHTS | hit rate 0.67% among 360,000 | recombinant FAS-TE, OMFH fluorogenic substrate, fluorescence endpoint | inhibition, % at 15 µM;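 active means compounds whose normalised, plate-corrected inhibition of enzyme fluorescence in the single-dose primary screen is 50% or more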;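 further: 0% = DMSO with enzyme and 100% = substrate without enzyme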
ADAM17 inh: ADAM17 inhibitors, primary screen, biochemical, QFRET | Disintegrin and metalloproteinase domain-containing protein 17 (Homo sapiens), P78536 | hit rate 0.83% among 370,000 | recombinant ADAM17, EDANS/DABCYL FRET peptide cleavage | inhibition, % at 6.95 µM | AID 720648, 2013;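 active means inhibition above the mean of compounds lying between control limits plus 3 SD, set per campaign, cut at about 8.5% in these data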;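 further: 0% = DMSO-only wells as the low control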
CaV13 ICDI inh: Disruptors of the CACNA1D IQ motif to Ca2+-dependent inactivation inhibitor domain association, primary screening, Förster resonance energy transfer in intact living …; HEK cells, CFP/YFP FRET ICDI-IQ, plate reader, 10 min; percent FRET-ratio fall versus neutral wells; inhibition, % at 12.3 µM; hit rate 0.098% among 340,000; AID 743397;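 active means mean replicate inhibition of at least 30% and at least 1% of replicates passing that level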;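 further: 0% = median of the neutral control wells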
ADAM10 confirm: human ADAM10 inhibitors, confirmation, biochemical, QFRET, triplicate | shares compounds with ADAM10 inh | ADAM10 QFRET peptide cleavage, EDANS fluorescence | inhibition, % at 6.95 µM | hit rate 1% among 2,100 | AID 743208, 2013;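 active means inhibition above about 20% chosen separately for each screening run, limit read from the data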;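 further: 0% = DMSO wells and 100% = marimastat wells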
ADAM17 ctr: ADAM17 inhibitors, counter-screen for ADAM10 exosite inhibitor project, biochemical, QFRET, high throughput | hit rate 0.5% among 2,100 | shares compounds with ADAM10 inh | ADAM17 QFRET peptide cleavage, EDANS fluorescence | inhibition, % at 6.95 µM;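 active means mean triplicate inhibition above the solvent-only control wells' mean plus 3 SD, cut at about 12% in these data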;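 further: 0% = DMSO wells and 100% = marimastat wells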
* hit, by the source's call; i = inactive; nt = not tested or not shown.

SMILES | Arr AP2 block | ADAM10 inh | NRP1-CendR mod | FAS-TE inh | ADAM17 inh | CaV13 ICDI inh | ADAM10 confirm | ADAM17 ctr
O=C(Nc1cccc(C(F)(F)F)c1)C1Cc2c(-c3ccccc3)ccnc2O1 (centres undefined) | nt | 21.7* | -8.5 | 23.4 | 6.5 | -6.7 | 4.8 | 1.3
Cc1[nH]n(-c2ccc([N+](=O)[O-])cc2)c(=O)c1C=NCCN1CCN(C(=O)c2ccccc2)CC1 | -5.0 | 20.5* | 4.2 | 13.7 | 8.2 | -3.9 | 1.9 | -0.6
O=C1/C(=C/c2cccs2)SC(=S)N1CCCC(=O)N(CCO)c1ccccc1 | 10.4 | 23.7* | 5.4 | 8.1 | 1.1 | -2.6 | -0.5 | 0.5
C=CCOC(=O)C1=C[C@H](c2coc3ccccc3c2=O)C[C@H](OCc2ccc(CO)cc2)O1 | -2.8 | -5.3 | -8.6 | 1.9 | -4.4 | -6.3 | nt | nt
Clc1ccc(-c2nnc3n2N=C(c2ccc(-c4ccccc4)cc2)CS3)cc1 | nt | 1.7 | nt | nt | 2.0 | nt | nt | nt
O=c1c2ccccc2c(-c2ccc(O)cc2)nn1-c1cccc(C(F)(F)F)c1 | -21.8 | 21.1* | 7.5 | 21.9 | 11.7* | -5.9 | 5.9 | 2.2
Cn1nnnc1SCc1ccc(C(=O)Nc2nccs2)cc1 | 2.8 | 0.6 | 5.1 | -8.6 | -3.5 | -8.6 | nt | nt
O=C1CC=Nc2ccc([N+](=O)[O-])cc21 | nt | -13.2 | 3.5 | 0.3 | -2.9 | -9.6 | nt | nt
COc1ccc(C(=O)O[C@@H]2CCC[C@@]3(C(=O)N(Cc4ccccc4)c4ccccc43)[C@H]2NC(=O)CCc2ccccc2)cc1OC | nt | 20.4* | nt | nt | 8.2 | nt | 4.7 | 1.6
CCOC(=O)[C@H]1[C@H]2COc3ccc(Br)cc3[C@H]2N2C(=O)CN(Cc3ccc(C)cc3)C(=O)[C@@]12C | 4.4 | 20.3* | -11.0 | 14.2 | 4.6 | -4.5 | 1.3 | 0.8
N#Cc1cccc(NC(=O)OC2CC3CC2[C@H]2CCCCN2[C@H]3Cc2ccccc2)c1 (some centres undefined) | nt | 4.5 | nt | nt | 1.8 | nt | nt | nt
NS(=O)(=O)c1ccc(N/N=C/c2ccc(O)cc2O)c([N+](=O)[O-])c1 | 44.3 | 1.3 | 15.9 | 10.8 | -3.6 | -7.2 | nt | nt
O=C(Nc1ccccc1)c1ccc(-c2ccccc2Cl)o1 | 4.7 | 20.5* | 3.4 | 10.9 | 4.2 | -9.0 | 5.5 | 2.2
Cc1ccc(S(=O)(=O)N(C)C[C@H]2Oc3cc(C#Cc4ccccc4)ccc3S(=O)(=O)N([C@H](C)CO)C[C@@H]2C)cc1 | nt | -47.4 | -13.2 | 20.3 | -4.5 | -5.4 | nt | nt
Nc1ccc(S(=O)(=O)Nc2nccs2)cc1N=Nc1ccccc1[N+](=O)[O-] | -8.8 | 22.3* | -12.5 | 4.9 | -2.3 | -5.9 | 3.2 | 0.4
COc1cc(/C=N/OCC(=O)Nc2ccc(OC(F)F)cc2)ccc1OCc1ccccc1 | -7.5 | 23.1* | -46.2 | 32.5 | 1.5 | -8.1 | 11.2 | 3.9
C/C(=N\Nc1ccc(Cl)c(C(=O)O)c1)c1ccc2c(c1)OCO2 | 6.1 | 2.4 | -13.0 | -3.6 | -4.5 | -2.9 | nt | nt
COc1ccc(C2=NS(=O)(=O)N(C)C(C(=O)NCc3ccc4c(c3)OCO4)=C2)cc1OC | -2.0 | -1.2 | -1.3 | 14.5 | 2.5 | -31.3 | nt | nt
